The text below walks through data of ChEMBL document CHEMBL1828600, “Derivatives of pyrrolo[3,4-d]pyridazinone, a new class of analgesic agents” (Eur J Med Chem, 2011).

The source made the active and inactive calls. Some results are limits rather than exact numbers.

The species entered for data set [1] is Mus musculus. As to the kind of experiment: Ratio of acetylsalicylic acid ED50 to compound ED50 for analgesic activity in Albino-Swiss mouse assessed as protection against phenylbenzoquinone-induced writhing. Type of data set: functional. The procedure, abridged:
(§1)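 Mice (groups of 6–8) dosed i.p. at 3.125–50 mg/kg as 0.5% methylcellulose suspension; 30 min later 0.02% phenylbenzoquinone (ethanol–water 5:95) 0.25 ml i.p. Writhes counted for 10 min starting 5 min after irritant. % effect versus control writhing count; ED50 with confidence limits by Litchfield and Wilcoxon.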
Background: In writhing tests, fewer writhes than in controls are read as antinociception.

Data set [2] can be described thus: Acute toxicity in ip dosed Albino-Swiss mouse. The note with it: in vivo. Type of data set: organism-based. The procedure, abridged:
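Mice (20–24 g) given compound i.p. as 0.5% methylcellulose suspension, 10 ml/kg, in rising doses up to 2000 mg/kg; six animals per dose. Deaths counted at 24 h, general behaviour watched for 6 h. LD50 by Litchfield and Wilcoxon.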

In data set [3] the test system is Mus musculus. Put plainly: Analgesic activity in Albino-Swiss mouse assessed as inhibition of heat-induced paw licking or jumping behavior administered as ip measured after 30 mins for 45 secs by Eddy and Leimbach's hot plate method. It is filed as functional. The procedure, abridged:
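Compound i.p. in 0.5% methylcellulose suspension (10 ml/kg), groups of 6–8 mice. Placed on plate at 54–56 °C; latency to forepaw licking or jumping timed by stop-watch before and 30 min after dosing, 45 s cut-off. Latency prolongation compared statistically. Morphine 1, 3, 6 mg/kg and acetylsalicylic acid 100–400 mg/kg i.p. as references.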
Background: Thermal pain tests record how soon the animal reacts.

The test system of data set [4] is Mus musculus. Put plainly: Analgesic activity in Albino-Swiss mouse assessed as protection against phenylbenzoquinone-induced writhing administered as ip 30 mins before phenylbenzoquinone challenge measured after 5 mins. It is filed as functional. Summed up: as §1
In data set [5] the test system is Mus musculus. Put plainly: Analgesic activity in Albino-Swiss mouse assessed as inhibition of heat-induced paw licking or jumping behavior at 200 mg/kg, ip measured after 30 mins for 45 secs by Eddy and Leimbach's hot plate method. Type of data set: functional, organism-based. Set-up: dose 200 mg/kg. Summed up: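 Albino-Swiss mice (20–24 g), groups of 6–8, dosed i.p. as a suspension in 0.5% methylcellulose (10 ml/kg). Each mouse was placed on a metal plate at 54–56 °C, and time to forepaw licking or jumping was stopwatch-timed before and 30 min after dosing, with a 45 s cut-off. Latency prolongation was compared by Student's t-test.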

The species entered for data set [6] is Mus musculus. Put plainly: Ratio of morphine ED50 to compound ED50 for analgesic activity in Albino-Swiss mouse by Eddy and Leimbach's hot plate method. Type of data set: functional.
The test system of data set [7] is Mus musculus. As to the kind of experiment: Toxicity in ip dosed Albino-Swiss mouse assessed as decrease in locomotor activity at hot plate test ED50 after 1 hr. Type of data set: organism-based. The following applies: in vivo. On the set-up: scale not given: the % may be the effect or the level left. Summed up:
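Mice (Albino-Swiss, 20–24 g) received compound i.p. as a 0.5% methylcellulose suspension (10 ml/kg). After 30 min, each mouse was put alone for a 30-min session in a circular photoresistor actometer (30 cm diameter, two photocells, impulse counter), which counted movements.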

In the next data set the target is Mu-type opioid receptor (Rattus norvegicus, UniProt P33535). Put plainly: Displacement of [3H]-dihydromorphine from mu opioid receptor in rat cerebral cortex by liquid scintillation counting. Type of data set: tissue-based. The procedure, abridged:
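Rat cerebral cortex homogenised in 50 mM Tris-HCl pH 7.6, washed by centrifugation at 48,000 × g, preincubated 30 min at 37 °C to remove endogenous opioids. Membranes incubated with 0.2 nM [3H]dihydromorphine and 7–8 compound concentrations (10^-11–10^-4 M); nonspecific binding with levallorphan. Filtration on GF/C, two washes, scintillation counting, duplicates. Result given as Ki.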
(In general: Displacement assays read how much labelled ligand stays bound in the presence of the test substance.)

The LD50 is the dose expected to kill half of the subjects tested. The ED50 is the dose at which the effect has come halfway, by size or by number of responders. For orientation: Ki means a measure of affinity in units of concentration, obtained from inhibition or displacement. One may read the IC50 as the concentration needed to halve the response being measured.

Chain of Mu-type opioid receptor (P33535 whole entry): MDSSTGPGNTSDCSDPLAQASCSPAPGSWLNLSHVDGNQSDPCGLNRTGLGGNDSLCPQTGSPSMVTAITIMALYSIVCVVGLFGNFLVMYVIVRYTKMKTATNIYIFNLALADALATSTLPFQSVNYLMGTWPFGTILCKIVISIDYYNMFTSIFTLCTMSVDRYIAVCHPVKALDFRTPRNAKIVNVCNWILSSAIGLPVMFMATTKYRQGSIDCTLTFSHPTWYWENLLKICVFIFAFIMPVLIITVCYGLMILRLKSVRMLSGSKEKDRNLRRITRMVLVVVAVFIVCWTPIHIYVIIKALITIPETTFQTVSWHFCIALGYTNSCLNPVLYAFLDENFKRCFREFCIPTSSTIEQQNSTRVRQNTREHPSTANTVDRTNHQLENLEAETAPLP

Take `Cc1c2c(=O)[nH]n(CCN3CCN(C/C=C/c4ccccc4)CC3)c(=O)c2c(C)n1-c1ccccc1`: the “Ratio ED50” value in the data set filed under Mus musculus [1] amounted to 100. The compound further had an LD50 in data set [2] greater than 2000 mg/kg. For the same compound, the ED50 result in the data set on Mus musculus [3] was “inactive”. Moreover, the ED50 in the data set with Mus musculus [4] came to 1.25 mg/kg.
`CN1CC[C@]23c4c5ccc(O)c4O[C@H]2[C@@H](O)C=C[C@H]3[C@H]1C5` [MORPHINE]: the ED50 with Mus musculus [3] (0.5 h) is 3.5 mg/kg; in the data set with Mus musculus [4], 2.44 mg/kg.
`COc1ccccc1N1CCN(CCn2[nH]c(=O)c3c(C)n(-c4ccccc4)c(C)c3c2=O)CC1`: the “Ratio ED50” value in the data set filed under Mus musculus [1] is on record as 100. In data set [2], this compound showed an LD50 greater than 2000 mg/kg. For the same compound, the ED50 result with Mus musculus [3] was “inactive”. Also, the ED50 in the data set with Mus musculus [4] came to 8.02 mg/kg.
Turning to `Cc1c2c(=O)[nH]n(CCN3CCN(c4ccccc4)CC3)c(=O)c2c(C)n1-c1ccccc1`, in the data set filed under Mus musculus [1], the “Ratio ED50” value was found to be 100. Further, the LD50 in data set [2] is greater than 2000 mg/kg. For the same compound, in the data set on Mus musculus [3], the ED50 result is “inactive”. For the same compound, the ED50 in the data set with Mus musculus [4] was 1.48 mg/kg.
Take `CC(=O)Oc1ccccc1C(=O)O`: the inhibition result in the data set with Mus musculus [5] is “inactive”.
For the compound `Cc1c2c(=O)[nH]n(CCN3CCN(c4ccccn4)CC3)c(=O)c2c(C)n1-c1ccccc1`, in the data set filed under Mus musculus [1], the “Ratio ED50” value worked out at 100. The same compound showed an LD50 in data set [2] greater than 2000 mg/kg. Besides, the ED50 result with Mus musculus [3] was “inactive”. For the same compound, the ED50 in the data set on Mus musculus [4] was 6.84 mg/kg.
In the case of `Cc1c2c(=O)[nH]n(CCN3CCN(c4cccc(C(F)(F)F)c4)CC3)c(=O)c2c(C)n1-c1ccccc1`, the “Ratio ED50” value worked out at 100 in the data set filed under Mus musculus [1] and 3 in the data set listed under Mus musculus [6]. In the data set with Mus musculus [7], the Activity is 20%. The LD50 in data set [2] is greater than 2000 mg/kg. The ED50 in the data set on Mus musculus [3] (0.5 h) came to 15.9 mg/kg; in the data set with Mus musculus [4], 1.23 mg/kg.
In the case of `Cc1c2c(=O)[nH]n(CCN3CCN(Cc4ccc5c(c4)OCO5)CC3)c(=O)c2c(C)n1-c1ccccc1`, the “Ratio ED50” value in the data set listed under Mus musculus [1] is listed as 100. Further, the LD50 in data set [2] was greater than 2000 mg/kg. Besides, in the data set on Mus musculus [3], the ED50 result is “inactive”. In the data set with Mus musculus [4], the ED50 was found to be 1.92 mg/kg.
The matching figures for `Cc1c2c(=O)[nH]n(CCN3CCN(C(c4ccccc4)c4ccccc4)CC3)c(=O)c2c(C)n1-c1ccccc1`: 100, greater than 2000 mg/kg, “inactive” and 1.83 mg/kg.
Turning to `COc1cccc(C2(O)CCCCC2CN(C)C)c1` (centres undefined) [TRAMADOL], the affinity on Mu-type opioid receptor corresponds to a Ki of 2.4 µM.
Turning to `Cc1c2c(=O)[nH]n(CCN3CCN(c4ccccc4F)CC3)c(=O)c2c(C)n1-c1ccccc1`, the entries for the “Ratio ED50” value in the data set listed under Mus musculus [1] and in the data set listed under Mus musculus [6] were 100 and 3, respectively. The compound also came in with an IC50 on Mu-type opioid receptor of 24.2 µM. At Mu-type opioid receptor, the affinity, expressed as Ki, was 11.1 µM. Moreover, the Activity in the data set on Mus musculus [7] was found to be 20%. The compound also returned an LD50 in data set [2] greater than 2000 mg/kg. Besides, the ED50 in the data set on Mus musculus [3] (0.5 h) was found to be 15 mg/kg; in the data set with Mus musculus [4], 0.31 mg/kg.
`C=CCN1CC[C@]23CCCC[C@H]2[C@H]1Cc1ccc(O)cc13` [LEVALLORPHAN] had an IC50 at Mu-type opioid receptor of 0.000634 µM.
As to `Cc1c2c(OCCCN3CCN(c4ccccc4)CC3)nn(C)c(=O)c2c(C)n1-c1ccccc1`, the LD50 in data set [2] was 1420 mg/kg. Moreover, the ED50 entry in the data set on Mus musculus [3] is “inactive”. Moreover, the ED50 in the data set on Mus musculus [4] is 7.9 mg/kg.
On the same counts, the results for `COc1ccccc1N1CCN(CCCOc2nn(C)c(=O)c3c(C)n(-c4ccccc4)c(C)c23)CC1` are greater than 2000 mg/kg, “inactive” and 11.2 mg/kg.
As to `Cc1c2c(=O)[nH]n(CCN3CCN(c4ccccc4Cl)CC3)c(=O)c2c(C)n1-c1ccccc1`, in the data set listed under Mus musculus [1], the “Ratio ED50” value was 100. Further, the LD50 in data set [2] was greater than 2000 mg/kg. Besides, in the data set on Mus musculus [3], the ED50 result is “inactive”. In addition, the ED50 in the data set on Mus musculus [4] was found to be 3.77 mg/kg.
For the compound `Cc1c2c(=O)[nH]n(CCN3CCC(Cc4ccccc4)CC3)c(=O)c2c(C)n1-c1ccccc1`, the “Ratio ED50” value in the data set listed under Mus musculus [1] was determined as 100. Also, the LD50 in data set [2] is greater than 2000 mg/kg. Also, in the data set with Mus musculus [3], the ED50 entry is “inactive”. Moreover, the 50% effective dose (ED50) in the data set on Mus musculus [4] worked out at 1.91 mg/kg.
On to `Cc1c2c(=O)[nH]n(CCN3CCN(Cc4ccccc4)CC3)c(=O)c2c(C)n1-c1ccccc1`, for which, in the data set listed under Mus musculus [1], the “Ratio ED50” value was 100. The LD50 in data set [2] is greater than 2000 mg/kg. In addition, the ED50 result in the data set with Mus musculus [3] was “inactive”. The ED50 with Mus musculus [4] came to 0.04 mg/kg.
`Cc1ccc(Cl)cc1N1CCN(CCn2[nH]c(=O)c3c(C)n(-c4ccccc4)c(C)c3c2=O)CC1`: the “Ratio ED50” value in the data set listed under Mus musculus [1] worked out at 100; in the data set filed under Mus musculus [6], 3. Besides, on Mu-type opioid receptor, the IC50 is 5.6 µM. The compound further had a Ki on Mu-type opioid receptor of 2.6 µM. Besides, the Activity in the data set on Mus musculus [7] is reported as 45%. In addition, the LD50 in data set [2] is greater than 2000 mg/kg. Moreover, the median effective dose (ED50) in the data set with Mus musculus [3] (0.5 h) turned out to be 10.3 mg/kg; with Mus musculus [4] it was 0.55 mg/kg.
